Assay results taken from ChEMBL document CHEMBL3085627 (J Med Chem, 2013).

Assays:
D(2) dopamine receptor [1] = molecular target: T1, D(2) dopamine receptor (Homo sapiens, UniProt P14416); test: Displacement of [3H]-spiperone from human dopamine D2L receptor expressed in CHO cell membranes after 3 hrs by liquid scintillation counting analysis
Method in brief: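 Competition against the radiolabeled antagonist [3H]spiperone at human D2L receptor in FlpIn CHO cell membranes. Affinity is reported as Ki.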

D(2) dopamine receptor [2] = molecular target: T1, D(2) dopamine receptor; test: Agonist activity at human dopamine D2L receptor expressed in CHO […] assessed as inhibition of forskolin-stimulated cAMP production after 30 mins by Alphascreen assay; assay type: functional, cell-based
Method in brief: (§1)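 Concentration-response curves are fitted to the operational model of agonism to derive functional affinity (pKA) and efficacy (τ). The transduction coefficient log(τ/KA) is calculated per pathway, and bias is expressed as ΔΔlog(τ/KA). Statistical comparison uses Student's t-test.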

D(2) dopamine receptor [3] = molecular target: T1, D(2) dopamine receptor; test: Agonist activity at human dopamine D2L receptor expressed in CHO […] assessed as phosphorylation of ERK1/2 by Alphascreen assay; assay type: cell-based; method in brief: as §1
D(2) dopamine receptor [4] = molecular target: T1, D(2) dopamine receptor; settings: CHO

T1 sequence (P14416 whole entry): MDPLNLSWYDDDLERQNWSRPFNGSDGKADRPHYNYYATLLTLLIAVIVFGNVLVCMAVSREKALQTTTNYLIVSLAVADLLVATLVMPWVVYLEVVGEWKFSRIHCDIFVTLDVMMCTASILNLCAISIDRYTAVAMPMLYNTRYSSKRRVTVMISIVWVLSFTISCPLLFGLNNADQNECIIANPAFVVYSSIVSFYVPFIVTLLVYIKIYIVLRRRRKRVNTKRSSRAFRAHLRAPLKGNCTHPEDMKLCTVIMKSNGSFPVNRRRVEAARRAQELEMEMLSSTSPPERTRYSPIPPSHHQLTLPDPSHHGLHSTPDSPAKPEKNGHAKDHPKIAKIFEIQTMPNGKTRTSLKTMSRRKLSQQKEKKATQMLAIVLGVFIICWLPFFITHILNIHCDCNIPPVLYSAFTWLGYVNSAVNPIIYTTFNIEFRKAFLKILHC

SMILES	Ki (D(2) dopamine receptor [1])	pKA (D(2) dopamine receptor [2])	pKA (D(2) dopamine receptor [3])	KiH (D(2) dopamine receptor [4])	KiL (D(2) dopamine receptor [4])
CC(C)(C)OC(=O)N[C@H]1CC[C@H](CCN2CCCN(c3cccc(Cl)c3Cl)CC2)CC1	10.5 nM	–	–	–	–
CC(C)(C)OC(=O)NC[C@H]1CC[C@H](CN2CCN(c3cccc(Cl)c3Cl)CC2)CC1	148 nM	6.95	6.86	–	–
CC(=O)N[C@H]1CC[C@H](CCN2CCc3ccccc3C2)CC1	–	6.85	–	–	–
CC(C)(C)OC(=O)Nc1ccc(CCN2CCc3ccccc3C2)cc1	550 nM	5.95	–	–	–
CC(C)OC(=O)N[C@H]1CC[C@H](CCN2CCc3ccccc3C2)CC1	1480 nM	6.3	–	–	–
O=C(N[C@H]1CC[C@H](CCN2CCc3ccccc3C2)CC1)Oc1ccccc1	912 nM	5.67	–	–	–
CC(C)(C)OC(=O)N[C@H]1CC[C@@H](CCN2CCc3ccccc3C2)CC1	–	7.34	–	–	–
CC(C)(C)OC(=O)N[C@H]1CC[C@H](CCN2CCc3ccc(C#N)cc3C2)CC1	2240 nM	6.81	–	–	–
CC(C)(C)NC(=O)N[C@H]1CC[C@H](CCN2CCc3ccccc3C2)CC1	245 nM	6.72	–	–	–
NCCc1ccc(O)c(O)c1	–	–	–	58 nM	3.42 µM
CC(C)(C)OC(=O)N[C@H]1CC[C@H](CCN2CCc3ccc([N+](=O)[O-])cc3C2)CC1	380 nM	–	–	–	–

Other lines, results leading:

Ki (D(2) dopamine receptor [1])	pKA (D(2) dopamine receptor [2])	pKA (D(2) dopamine receptor [3])	KiH (D(2) dopamine receptor [4])	KiL (D(2) dopamine receptor [4])	SMILES
355 nM	7.18	7.48	–	–	CC(C)(C)OC(=O)N[C@H]1CC[C@H](CN2CCc3ccccc3C2)CC1
5250 nM	6.05	–	–	–	CC(C)COC(=O)N[C@H]1CC[C@H](CCN2CCc3ccccc3C2)CC1
–	7.19	–	–	–	CN(C)C(=O)N[C@H]1CC[C@H](CCN2CCc3ccccc3C2)CC1
1150 nM	6.82	6.69	–	–	CC(C)(C)OC(=O)NC[C@H]1CC[C@H](CN2CCc3ccccc3C2)CC1
–	–	7.61	–	–	CN(C)C(=O)N[C@H]1CC[C@H](CCN2CCN(c3cccc(Cl)c3Cl)CC2)CC1
–	7.23	–	–	–	CCOC(=O)N[C@H]1CC[C@H](CCN2CCc3ccccc3C2)CC1
309 nM	6.27	5.43	–	–	CC(C)(C)OC(=O)N[C@H]1CC[C@H](CN2CCN(c3cccc(Cl)c3Cl)CC2)CC1
–	7.11	7.51	–	–	CC(C)(C)OC(=O)N[C@H]1CC[C@H](CCN2CCN(c3cccc(Cl)c3Cl)CC2)CC1
–	6.73	6.79	–	–	CC(C)(C)OC(=O)N[C@H]1CC[C@@H](CCN2CCN(c3cccc(Cl)c3Cl)CC2)CC1
23.4 nM	–	–	–	–	CC(=O)N[C@H]1CC[C@H](CCN2CCc3ccc(C#N)cc3C2)CC1
42.7 nM	6.92	7.56	–	–	CN(C)C(=O)NC[C@H]1CC[C@H](CN2CCN(c3cccc(Cl)c3Cl)CC2)CC1
–	6.45	7.1	–	–	CC(C)(C)OC(=O)N[C@H]1CC[C@H](CCN2CCc3ccccc3C2)CC1
–	6.96	–	–	–	CN(C)C(=O)N[C@H]1CC[C@@H](CCN2CCc3ccccc3C2)CC1
